For assay [1], the system named is Respiratory syncytial virus. The assay can be described thus: Antiviral activity against RSV A2 in MA104 cells by CPE assay. The class given is functional, organism-based. Particulars: human respiratory syncytial virus. The method in brief: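 RSV strain A2 grown in MA-104 cells; cells passaged in MEM with 9% fetal bovine serum and 0.1% NaHCO3. Cytopathic-effect inhibition read-out. Activity expressed as 50% effective concentration (EC50) in µg/mL.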

Assay [2] has as its system Respiratory syncytial virus. The assay can be described thus: Antiviral activity against RSV A2 in MA104 cells by plaque reduction assay. The class given is functional, organism-based. To be noted: human respiratory syncytial virus. The method, boiled down:
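MA-104 monolayers infected with 200 PFU/well RSV A2, adsorbed 2.5 h at 37 °C in serum-free MEM. Inoculum removed and agarose overlay added; each compound dilution plated in duplicate. Plaques counted after 4 days and expressed as percent of control. EC50 (µg/mL) derived by regression of mean percent of control at each concentration.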
In general terms: In a plaque reduction assay, fewer plaques than in the control indicate reduced infectivity or spread.

≈ marks a conversion by molar mass, not a printed value.

In the case of `C/C=C(/C)C(=O)O[C@@H]1[C@@H]2OC[C@]3(C)[C@H](O)C[C@H](OC(C)=O)[C@@](C)([C@@H]23)[C@H]2C[C@H](OC(C)=O)[C@]3(C)C(=CC[C@H]3C3COC(=O)C3)[C@]12C` (stereo partly drawn) [DYSOXYLIN A], in assay [1], a half-maximal effect (EC50) was put at 2 µg/mL (≈ 3.18 µM) and the half-maximal inhibitory concentration (IC50) (usually the midpoint of a concentration-inhibition curve) turned out to be 150 µg/mL (≈ 239 µM). In assay [2], the EC50 (in general, the midpoint of the concentration-response curve) amounted to 150 µg/mL (≈ 239 µM) and the IC50 came out at 112 µg/mL (≈ 178 µM).

In assay [1], `CC(=O)O[C@H]1C[C@H]2[C@](C)(C3=CC[C@@H](C4COC(=O)C4)[C@@]31C)[C@H](OC(=O)c1ccccc1)[C@@H]1OC[C@]3(C)[C@H](O)C[C@H](OC(C)=O)[C@@]2(C)[C@@H]13` (stereo partly drawn) [DYSOXYLIN B] returned an EC50 of 4 µg/mL (≈ 6.15 µM) and an IC50 of 16 µg/mL (≈ 24.6 µM). Besides, in assay [2], the EC50 came out at 30 µg/mL (≈ 46.1 µM) and the IC50 was 7 µg/mL (≈ 10.8 µM).

In the case of `CC(=O)O[C@H]1C[C@H]2[C@](C)(C3=CC[C@@H](C4COC(=O)C4)[C@@]31C)[C@H](OC(=O)/C=C(\C)C(C)C)[C@@H]1OC[C@]3(C)[C@H](O)C[C@H](OC(C)=O)[C@@]2(C)[C@@H]13` (stereo partly drawn) [DYSOXYLIN D], the EC50 in assay [1] is 1 µg/mL (≈ 1.52 µM); in assay [2] it was 40 µg/mL (≈ 60.9 µM). Besides, the IC50 was greater than 200 µg/mL in assay [1] and 42 µg/mL (≈ 63.9 µM) in assay [2].

`CCC(C)C(=O)O[C@@H]1[C@@H]2OC[C@]3(C)[C@H](O)C[C@H](OC(C)=O)[C@@](C)([C@@H]23)[C@H]2C[C@H](OC(C)=O)[C@]3(C)C(=CC[C@H]3C3COC(=O)C3)[C@]12C` (stereo partly drawn) [DYSOXYLIN C]: in assay [2], the EC50 stood at 146 µg/mL (≈ 231 µM) and the IC50 is 52 µg/mL (≈ 82.4 µM).

With `NC(=O)c1ncn([C@@H]2O[C@H](CO)[C@@H](O)[C@H]2O)n1` [RIBAVIRIN], in assay [1], the EC50 was determined as 3.6 µg/mL (≈ 14.7 µM) and the midpoint of inhibition, the IC50, lay at 180 µg/mL (≈ 737 µM). In addition, in assay [2], a half-maximal response (EC50) required 20 µg/mL (≈ 81.9 µM) and it took 460 µg/mL (≈ 1880 µM) to reach half-maximal inhibition (IC50).

The values are drawn from ChEMBL document CHEMBL1142060, “Dysoxylins A-D, tetranortriterpenoids with potent anti-RSV activity from Dysoxylum gaudichaudianum” (J Nat Prod, 2007).
